Laboratory results: ChEMBL document CHEMBL4406880, “Design, synthesis, and bioactivity of dihydropyrimidine derivatives as kinesin spindle protein inhibitors” (Bioorg Med Chem, 2019)

How the values were obtained:
Type in all cases: functional
CCRF-CEM = experiment: Growth inhibition of human CCRF-CEM cells assessed as growth percentage at 10 uM incubated for 48 hrs by sulforhodamine B assay relative to control; conditions: read-out: Activity
Summary of the method: (§1)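 NCI-60 one-dose screen: cells in RPMI 1640 with 5% FBS and 2 mM L-glutamine, plated at 5,000–40,000 cells/well and preincubated 24 h at 37 °C, 5% CO2. Compound is added from a DMSO stock to a final 10 µM and incubated 48 h. Cells are TCA-fixed and stained with sulforhodamine B, read at 515 nm. Output is % growth versus untreated control, with a time-zero plate.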

A549 = experiment: Growth inhibition of human A549/ATCC cells assessed as growth percentage at 10 uM incubated for 48 hrs by sulforhodamine B assay relative to control; conditions: A549, 48 h, read-out: Activity; summary of the method: as §1
RPMI-8226 = experiment: Growth inhibition of human RPMI8226 cells assessed as growth percentage at 10 uM incubated for 48 hrs by sulforhodamine B assay relative to control; conditions: RPMI-8226, 48 h, read-out: Activity
Summary of the method: (§2)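 NCI-60 single-dose screen. Cells were grown in RPMI 1640 with 5% FBS and 2 mM L-glutamine and plated at 5,000–40,000 cells/well. After an overnight preincubation at 37 °C in 5% CO2, compound was added at a final 10 µM from a DMSO stock, with DMSO/PBS controls. After 48 h, cells were TCA-fixed and stained with 0.4% SRB, and absorbance was read at 515 nm. Growth is given as a percentage of untreated control.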

EKVX = experiment: Growth inhibition of human EKVX cells assessed as growth percentage at 10 uM incubated for 48 hrs by sulforhodamine B assay relative to control; conditions: read-out: Activity; summary of the method: as §1
K562 = experiment: Growth inhibition of human K562 cells assessed as growth percentage at 10 uM incubated for 48 hrs by sulforhodamine B assay relative to control; conditions: K562, 48 h, read-out: Activity
Summary of the method: (§3)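 NCI-60 one-dose screen. Cells in RPMI 1640 with 5% FBS and 2 mM L-glutamine, seeded at 5,000–40,000 cells/well according to doubling time, and preincubated overnight at 37 °C, 5% CO2. A time-zero plate was TCA-fixed at drug addition. Compound from DMSO stock, final 10 µM, 48 h; DMSO vehicle controls. Fixation with TCA, 10% final (16% for suspension cells). SRB stain, Tris solubilization, A515. Result given as % growth versus untreated cells.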

HOP-62 = experiment: Growth inhibition of human HOP62 cells assessed as growth percentage at 10 uM incubated for 48 hrs by sulforhodamine B assay relative to control; conditions: HOP-62, 48 h, read-out: Activity; summary of the method: as §3
HOP-92 = experiment: Growth inhibition of human HOP92 cells assessed as growth percentage at 10 uM incubated for 48 hrs by sulforhodamine B assay relative to control; conditions: HOP-92, 48 h, read-out: Activity; summary of the method: as §3
HCT-116 = experiment: Growth inhibition of human HCT116 cells assessed as growth percentage at 10 uM incubated for 48 hrs by sulforhodamine B assay relative to control; conditions: HCT-116, 48 h, read-out: Activity; summary of the method: as §1
HCT-15 = experiment: Growth inhibition of human HCT15 cells assessed as growth percentage at 10 uM incubated for 48 hrs by sulforhodamine B assay relative to control; conditions: HCT-15, 48 h, read-out: Activity; summary of the method: as §1
HT-29 = experiment: Growth inhibition of human HT-29 cells assessed as growth percentage at 10 uM incubated for 48 hrs by sulforhodamine B assay relative to control; conditions: HT-29, 48 h, read-out: Activity; summary of the method: as §3
KM12 = experiment: Growth inhibition of human KM12 cells assessed as growth percentage at 10 uM incubated for 48 hrs by sulforhodamine B assay relative to control; conditions: KM12, 48 h, read-out: Activity; summary of the method: as §3
SW-620 = experiment: Growth inhibition of human SW620 cells assessed as growth percentage at 10 uM incubated for 48 hrs by sulforhodamine B assay relative to control; conditions: SW-620, 48 h, read-out: Activity; summary of the method: as §2
SF-295 = experiment: Growth inhibition of human SF295 cells assessed as growth percentage at 10 uM incubated for 48 hrs by sulforhodamine B assay relative to control; conditions: SF-295, 48 h, read-out: Activity; summary of the method: as §2
Malme-3M = experiment: Growth inhibition of human MALME-3M cells assessed as growth percentage at 10 uM incubated for 48 hrs by sulforhodamine B assay relative to control; conditions: read-out: Activity; summary of the method: as §3
MDA-MB-435 = experiment: Growth inhibition of human MDA-MB-435 cells assessed as growth percentage at 10 uM incubated for 48 hrs by sulforhodamine B assay relative to control; conditions: MDA-MB-435, 48 h, read-out: Activity; summary of the method: as §3
SK-MEL-28 = experiment: Growth inhibition of human SK-MEL-28 cells assessed as growth percentage at 10 uM incubated for 48 hrs by sulforhodamine B assay relative to control; conditions: SK-MEL-28, 48 h, read-out: Activity; summary of the method: as §2
UACC-62 = experiment: Growth inhibition of human UACC62 cells assessed as growth percentage at 10 uM incubated for 48 hrs by sulforhodamine B assay relative to control; conditions: UACC-62, 48 h, read-out: Activity; summary of the method: as §2
OVCAR-3 = experiment: Growth inhibition of human OVCAR3 cells assessed as growth percentage at 10 uM incubated for 48 hrs by sulforhodamine B assay relative to control; conditions: OVCAR-3, 48 h, read-out: Activity; summary of the method: as §3
OVCAR-4 = experiment: Growth inhibition of human OVCAR4 cells assessed as growth percentage at 10 uM incubated for 48 hrs by sulforhodamine B assay relative to control; conditions: OVCAR-4, 48 h, read-out: Activity; summary of the method: as §3
OVCAR-5 = experiment: Growth inhibition of human OVCAR5 cells assessed as growth percentage at 10 uM incubated for 48 hrs by sulforhodamine B assay relative to control; conditions: OVCAR-5, 48 h, read-out: Activity; summary of the method: as §2
NCI/ADR-RES = experiment: Growth inhibition of human NCI/ADR-RES cells assessed as growth percentage at 10 uM incubated for 48 hrs by sulforhodamine B assay relative to control; conditions: read-out: Activity; summary of the method: as §3
A498 = experiment: Growth inhibition of human A498 cells assessed as growth percentage at 10 uM incubated for 48 hrs by sulforhodamine B assay relative to control; conditions: A498, 48 h, read-out: Activity; summary of the method: as §1
ACHN = experiment: Growth inhibition of human ACHN cells assessed as growth percentage at 10 uM incubated for 48 hrs by sulforhodamine B assay relative to control; conditions: read-out: Activity; summary of the method: as §1
CAKI-1 = experiment: Growth inhibition of human Caki1 cells assessed as growth percentage at 10 uM incubated for 48 hrs by sulforhodamine B assay relative to control; conditions: CAKI-1, 48 h, read-out: Activity; summary of the method: as §1
SN12C = experiment: Growth inhibition of human SN12C cells assessed as growth percentage at 10 uM incubated for 48 hrs by sulforhodamine B assay relative to control; conditions: read-out: Activity; summary of the method: as §2
PC-3 = experiment: Growth inhibition of human PC3 cells assessed as growth percentage at 10 uM incubated for 48 hrs by sulforhodamine B assay relative to control; conditions: PC-3, 48 h, read-out: Activity; summary of the method: as §2
MDA-MB-231 = experiment: Growth inhibition of human MDA-MB-231 cells assessed as growth percentage at 10 uM incubated for 48 hrs by sulforhodamine B assay relative to control; conditions: MDA-MB-231, 48 h, read-out: Activity; summary of the method: as §3

Row | SMILES | growth at 10 µM (A549) [%] | growth at 10 µM (RPMI-8226) [%] | growth at 10 µM (EKVX) [%] | growth at 10 µM (K562) [%] | growth at 10 µM (HOP-62) [%] | growth at 10 µM (HOP-92) [%] | growth at 10 µM (HCT-116) [%] | growth at 10 µM (HCT-15) [%] | growth at 10 µM (HT-29) [%] | growth at 10 µM (KM12) [%] | growth at 10 µM (SW-620) [%] | growth at 10 µM (SF-295) [%] | growth at 10 µM (Malme-3M) [%] | growth at 10 µM (SK-MEL-28) [%] | growth at 10 µM (UACC-62) [%] | growth at 10 µM (OVCAR-4) [%] | growth at 10 µM (OVCAR-5) [%] | growth at 10 µM (NCI/ADR-RES) [%] | growth at 10 µM (ACHN) [%] | growth at 10 µM (CAKI-1) [%] | further results
1 | CC1=C(C(=O)OC(C)C)C(c2ccc3c(c2)OCO3)NC(=S)N1 (racemic) | 104 | 87.7 | 94.4 | 107 | 119 | 96.6 | 95.6 | 100 | 103 | 108 | 107 | 95.8 | 95.9 | 106 | 85.2 | 98.4 | 105 | 101 | 99.3 | 93.8 | growth at 10 µM (CCRF-CEM): 105%; growth at 10 µM (MDA-MB-435): 106%; growth at 10 µM (OVCAR-3): 121%; growth at 10 µM (A498): 109%; growth at 10 µM (SN12C): 105%; growth at 10 µM (PC-3): 86%; growth at 10 µM (MDA-MB-231): 101%
2 | CC(=O)N1C(=S)NC(C)=C(C(=O)OCC(C)C)C1c1ccc2c(c1)OCO2 (racemic) | 95.9 | 54.8 | 99.8 | 78.2 | 91.9 | 80.6 | 93.5 | 93.3 | 104 | 93.8 | 97.3 | 101 | 108 | 105 | 85.7 | 79.6 | 99.4 | 97 | 105 | 96.2 | growth at 10 µM (MDA-MB-435): 95.5%; growth at 10 µM (OVCAR-3): 96.8%; growth at 10 µM (A498): 104%; growth at 10 µM (SN12C): 94.8%; growth at 10 µM (PC-3): 81.2%; growth at 10 µM (MDA-MB-231): 88.7%
3 | CC1=C(C(=O)c2ccccc2)C(c2ccc3c(c2)OCO3)NC(=O)N1 (racemic) | 101 | 100 | 95.1 | 92.7 | 99.2 | 92.4 | 98.9 | 99.8 | 105 | 99.9 | 98.5 | 101 | 91.7 | 117 | 94.3 | 99.9 | 106 | 103 | 108 | 91.1 | growth at 10 µM (CCRF-CEM): 98.5%; growth at 10 µM (MDA-MB-435): 90.1%; growth at 10 µM (OVCAR-3): 106%; growth at 10 µM (SN12C): 97%; growth at 10 µM (PC-3): 103%; growth at 10 µM (MDA-MB-231): 102%
4 | CC(=O)N1C(=S)NC(C)=C(C(=O)OCc2ccccc2)C1c1ccc2c(c1)OCO2 (racemic) | 95.6 | 54.8 | 96.8 | 55.4 | 75.5 | 73.3 | 41.4 | 83.8 | 52.2 | 71.1 | 65.3 | 96.4 | 91.6 | 102 | 75.3 | 99.3 | 107 | 95.3 | 95.5 | 92.4 | growth at 10 µM (MDA-MB-435): 60.1%; growth at 10 µM (OVCAR-3): 104%; growth at 10 µM (A498): 92%; growth at 10 µM (SN12C): 54.5%; growth at 10 µM (PC-3): 81.3%; growth at 10 µM (MDA-MB-231): 84.5%
5 | CC1=C(C(=O)OCC(C)C)C(c2ccc3c(c2)OCO3)NC(=S)N1 (racemic) | 99 | 84 | 104 | 90.7 | 121 | 103 | 101 | 100 | 106 | 99.1 | 115 | 104 | 105 | 119 | 90.3 | 103 | 105 | 96.7 | 98.5 | 86.6 | growth at 10 µM (CCRF-CEM): 101%; growth at 10 µM (MDA-MB-435): 103%; growth at 10 µM (OVCAR-3): 109%; growth at 10 µM (A498): 121%; growth at 10 µM (SN12C): 106%; growth at 10 µM (PC-3): 84.4%; growth at 10 µM (MDA-MB-231): 118%
6 | COCCOC(=O)C1=C(C)NC(=S)N(C(C)=O)C1c1ccc2c(c1)OCO2 (racemic) | 99.2 | 97.7 | 94.1 | 94.3 | 87.7 | 85.4 | 103 | 103 | 106 | 95.9 | 100 | 98.5 | 88.6 | 106 | 98.2 | 87.6 | 102 | 99.8 | 102 | 97.4 | growth at 10 µM (MDA-MB-435): 103%; growth at 10 µM (OVCAR-3): 101%; growth at 10 µM (A498): 85.3%; growth at 10 µM (SN12C): 96.7%; growth at 10 µM (PC-3): 97.8%; growth at 10 µM (MDA-MB-231): 97.8%
7 | CC1=C(C(=O)OCc2ccccc2)C(c2ccc3c(c2)OCO3)n2c(nc3ccccc32)N1 (racemic) | 34 to 47.1 | 39.9 | 42 to 64.4 | 13.8 to 25 | 36 to 44.2 | 32 to 78.5 | 18.8 to 25 | 23 to 30.4 | 7 to 14.4 | 15 to 17.3 | 17.6 to 19 | 8 to 20.4 | 26 to 39.7 | 52 to 61.8 | 22 to 46.2 | 54 to 73.8 | 53 to 64.4 | 20 to 23.2 | 36 to 38.4 | 24 to 34.3 | growth at 10 µM (CCRF-CEM): 24.9 to 31%; growth at 10 µM (SN12C): 47.6 to 51%; growth at 10 µM (PC-3): 35 to 41.1%; growth at 10 µM (MDA-MB-231): 64 to 68.6%
